We go through one molecule from ChEMBL document CHEMBL5370658, “Development of First-in-Class Dual Sirt2/HDAC6 Inhibitors as Molecular Tools for Dual Inhibition of Tubulin Deacetylation” (J Med Chem, 2023).

The structures appear in SMILES notation. Active and inactive are the calls of the source. The calls are words filed in the database; no cut-off is given here.

For experiment [1], the system named is MCF7. Description: Cytotoxicity against human MCF7 cells assessed as reduction in cell viability incubated for 72 hrs by MTT assay. The class given is functional, cell-based. Put shortly:
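Cell viability EC50 from at least two independent experiments, each run in triplicate. Results are compared by t-test.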
(In general: Formazan colour is commonly taken as a measure of viable cells.)

For experiment [2], the target named is Histone deacetylase 9 (Homo sapiens) (UniProt Q9UKV0). Put plainly: Inhibition of HDAC9 (unknown origin) using Abz-SRGGK(STFA)FRR-NH2 as substrate at 6 to 20000 nM preincubated for 5 mins followed by substrate addition and measured every 30 secs for 30 mins by continuous fluorescence based assay. To be noted: dose 6-20000 nM, time 35.0 min. Put shortly: (§1)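 Continuous fluorescence assay in 20 mM HEPES pH 7.4, 140 mM NaCl, 10 mM KCl, 1 mM TCEP, 0.2 mg/mL BSA, 3% DMSO final. Enzyme (HDAC4 5 nM, HDAC5 10 nM, HDAC7 5 nM, HDAC9 20 nM) preincubated with inhibitor at room temperature. HDAC10 (5 nM) instead in 20 mM HEPES pH 7.4, 0.5 mg/mL BSA. Initial slope used as activity.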

Experiment [3] deals with T1, Protein deacetylase HDAC6 (Homo sapiens) (UniProt Q9UBN7).
T1 sequence (whole entry): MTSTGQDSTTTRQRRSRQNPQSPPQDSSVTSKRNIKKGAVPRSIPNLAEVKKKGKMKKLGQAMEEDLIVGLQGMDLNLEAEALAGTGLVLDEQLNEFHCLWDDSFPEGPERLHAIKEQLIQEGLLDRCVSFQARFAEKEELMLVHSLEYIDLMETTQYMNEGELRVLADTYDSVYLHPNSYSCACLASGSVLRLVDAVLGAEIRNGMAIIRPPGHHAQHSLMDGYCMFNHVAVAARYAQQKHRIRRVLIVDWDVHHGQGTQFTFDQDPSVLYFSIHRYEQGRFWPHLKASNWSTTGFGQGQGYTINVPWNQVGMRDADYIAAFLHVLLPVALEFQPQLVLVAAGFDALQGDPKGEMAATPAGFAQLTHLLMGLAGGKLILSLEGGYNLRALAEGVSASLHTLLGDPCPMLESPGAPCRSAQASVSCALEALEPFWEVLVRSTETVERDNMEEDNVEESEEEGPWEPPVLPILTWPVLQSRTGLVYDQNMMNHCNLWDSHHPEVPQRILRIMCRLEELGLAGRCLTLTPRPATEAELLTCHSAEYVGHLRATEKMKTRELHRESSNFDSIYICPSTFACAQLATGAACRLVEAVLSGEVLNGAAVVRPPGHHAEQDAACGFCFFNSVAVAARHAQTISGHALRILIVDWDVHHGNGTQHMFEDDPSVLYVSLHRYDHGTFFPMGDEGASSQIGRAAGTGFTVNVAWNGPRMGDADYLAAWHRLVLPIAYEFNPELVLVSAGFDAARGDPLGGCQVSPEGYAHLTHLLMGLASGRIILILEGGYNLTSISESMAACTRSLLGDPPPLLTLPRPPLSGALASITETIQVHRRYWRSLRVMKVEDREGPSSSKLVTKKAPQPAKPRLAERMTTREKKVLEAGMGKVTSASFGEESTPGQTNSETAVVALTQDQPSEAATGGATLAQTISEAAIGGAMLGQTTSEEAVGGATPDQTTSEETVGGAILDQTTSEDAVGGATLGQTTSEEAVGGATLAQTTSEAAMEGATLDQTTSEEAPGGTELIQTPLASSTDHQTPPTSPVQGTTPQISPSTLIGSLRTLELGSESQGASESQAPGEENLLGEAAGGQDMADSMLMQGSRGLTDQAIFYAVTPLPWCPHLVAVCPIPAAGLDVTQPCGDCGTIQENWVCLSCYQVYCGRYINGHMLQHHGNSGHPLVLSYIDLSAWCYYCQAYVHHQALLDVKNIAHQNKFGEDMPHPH
Description: Binding affinity to HDAC6 in human MCF7 cells assessed as target engagement by measuring rescue of PROTAC induced protein degradation at 20 uM preincubated with compound for 30 mins followed by PROTAC 4-((5-(8-(2-((2-(2,6-dioxopiperidin-3-yl)-1,3-dioxoisoindolin-4 yl)oxy)acetamido)octanamido)-2-meth …. In kind it is cell-based. To be noted: time 6.5 hrs.

In experiment [4] the target is T2, Histone deacetylase 7 (Homo sapiens) (UniProt Q8WUI4).
T2 sequence (whole entry): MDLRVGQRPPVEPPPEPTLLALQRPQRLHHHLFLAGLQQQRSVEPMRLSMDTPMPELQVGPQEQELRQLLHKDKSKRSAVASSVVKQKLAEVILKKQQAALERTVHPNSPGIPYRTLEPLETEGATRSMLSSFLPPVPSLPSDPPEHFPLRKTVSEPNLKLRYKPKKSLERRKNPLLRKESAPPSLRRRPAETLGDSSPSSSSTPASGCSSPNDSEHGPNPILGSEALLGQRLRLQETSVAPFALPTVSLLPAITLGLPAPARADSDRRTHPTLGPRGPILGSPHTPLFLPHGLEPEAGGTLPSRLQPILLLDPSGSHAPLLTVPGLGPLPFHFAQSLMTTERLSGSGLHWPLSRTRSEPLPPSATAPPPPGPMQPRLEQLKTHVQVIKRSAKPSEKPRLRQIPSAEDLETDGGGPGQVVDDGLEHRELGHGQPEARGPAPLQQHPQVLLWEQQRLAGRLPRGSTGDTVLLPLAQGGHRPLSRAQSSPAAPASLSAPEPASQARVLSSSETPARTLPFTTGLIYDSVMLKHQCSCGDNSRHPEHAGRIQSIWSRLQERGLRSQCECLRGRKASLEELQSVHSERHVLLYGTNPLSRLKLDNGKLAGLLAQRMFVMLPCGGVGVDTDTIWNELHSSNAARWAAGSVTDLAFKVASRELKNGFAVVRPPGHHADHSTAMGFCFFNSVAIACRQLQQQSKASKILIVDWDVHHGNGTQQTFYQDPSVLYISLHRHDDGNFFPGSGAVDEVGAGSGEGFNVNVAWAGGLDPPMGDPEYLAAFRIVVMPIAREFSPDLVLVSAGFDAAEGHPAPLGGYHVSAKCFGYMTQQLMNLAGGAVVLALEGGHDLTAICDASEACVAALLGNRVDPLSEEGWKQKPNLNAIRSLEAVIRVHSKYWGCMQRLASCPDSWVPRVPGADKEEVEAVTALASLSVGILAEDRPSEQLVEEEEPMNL
Put plainly: Inhibition of HDAC7 (unknown origin) using Abz-SRGGK(STFA)FRR-NH2 as substrate at 6 to 20000 nM preincubated for 5 mins followed by substrate addition and measured every 30 secs for 30 mins by continuous fluorescence based assay. Conditions: dose 6-20000 nM, time 35.0 min. In outline: as §1

Sequence of Histone deacetylase 9 (Homo sapiens) (Q9UKV0 whole entry): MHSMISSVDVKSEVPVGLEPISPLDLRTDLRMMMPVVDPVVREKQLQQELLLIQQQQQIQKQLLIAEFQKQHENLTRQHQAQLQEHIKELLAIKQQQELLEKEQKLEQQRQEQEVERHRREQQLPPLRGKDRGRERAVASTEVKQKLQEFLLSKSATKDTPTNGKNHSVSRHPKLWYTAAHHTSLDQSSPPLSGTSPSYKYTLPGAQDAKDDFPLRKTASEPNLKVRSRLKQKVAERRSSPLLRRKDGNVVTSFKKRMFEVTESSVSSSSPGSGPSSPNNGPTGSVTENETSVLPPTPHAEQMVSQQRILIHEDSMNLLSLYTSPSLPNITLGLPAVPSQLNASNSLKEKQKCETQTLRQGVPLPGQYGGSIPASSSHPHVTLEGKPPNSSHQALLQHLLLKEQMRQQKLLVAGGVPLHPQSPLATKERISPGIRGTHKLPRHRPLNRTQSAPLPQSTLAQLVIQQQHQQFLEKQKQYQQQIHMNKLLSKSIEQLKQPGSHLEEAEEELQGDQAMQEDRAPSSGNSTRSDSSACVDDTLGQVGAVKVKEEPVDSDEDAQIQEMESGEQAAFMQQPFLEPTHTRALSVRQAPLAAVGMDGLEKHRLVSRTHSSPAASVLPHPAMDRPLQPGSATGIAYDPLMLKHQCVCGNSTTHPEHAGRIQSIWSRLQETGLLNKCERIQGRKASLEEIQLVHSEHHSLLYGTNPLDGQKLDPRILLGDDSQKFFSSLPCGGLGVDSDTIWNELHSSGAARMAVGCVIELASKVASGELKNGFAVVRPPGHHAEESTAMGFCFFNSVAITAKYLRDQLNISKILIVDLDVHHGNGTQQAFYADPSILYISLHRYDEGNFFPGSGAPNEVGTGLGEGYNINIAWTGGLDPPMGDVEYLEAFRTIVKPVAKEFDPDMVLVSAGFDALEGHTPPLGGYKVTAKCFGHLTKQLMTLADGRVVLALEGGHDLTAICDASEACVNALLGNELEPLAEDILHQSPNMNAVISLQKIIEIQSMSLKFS

Take `CCCCN(Cc1ccc(C(=O)NO)cc1)C(=O)CCCCn1cc(COc2cccc(Cc3cnc(NC(=O)CSc4nc(C)cc(C)n4)s3)c2)nn1`: the outcome in experiment [1] and in experiment [3] was Active. Besides, the inhibition result in experiment [2] and in experiment [4] was “inactive” throughout.
